From article PMC9279630 (Acta Pharmaceutica Sinica. B, 2021)

Format: in vivo
Conditions: mouse
Procedure, shortened: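 Mice dosed i.p.; horizontal brain sections taken at time points over 24 h, treated by laser-assisted chemical transfer with CHCA as matrix, and imaged by MALDI MSI for the test compound and its metabolite. Relative intensities in brain regions and lateral ventricles cross-checked by LC‒MS/MS. Three biological and technical replicates; mean ± SD from three animals.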

With `Cc1nc2n(c(=O)c1CCN1CCC(c3noc4cc(F)ccc34)CC1)CCCC2` [RISP, risperidone] as the compound, how does the Tmax (male, ICR, brain, ip, 20 mg/kg) read?
Its Tmax is ~15 min.

And the “brain regional distribution after 2 h” value (after 2 h, i.p. RISP 20 mg/kg)?
The value was “a small amount of parent drug was only observed in the lateral ventricles”.

What about the brain regional distribution (after i.p. administration of RISP 20 mg/kg, around peak) of the same compound?
The brain regional distribution was “mainly observed in the frontal cortex, striatum, and hippocampus regions”.
